# Source: ChEMBL document CHEMBL1121627, “Structure--activity relationships in a series of novel 3,4-dihydro-4-oxopyrimido[4,5-b]quinoline-2-carboxylic acid antiallergy agents” (1980)
# Activity calls are given as the source filed them.
# Tested on: Rattus norvegicus
# Test: The compound was evaluated for antiallergic activity against reagin induced passive cutaneous anaphylaxis reaction in rats upon peroral administration, at this dose the compound tested was found inactive, and is highly active at the same dose if ad ministered in solution of pH >/=10
# Type: functional
# Conditions: po
# Procedure, shortened: (§1)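 Rat passive cutaneous anaphylaxis. Just before challenge, controls for antihistamine, antiserotonin or nonspecific blockade are given intradermally: 60 µg histamine dihydrochloride and 0.5 µg serotonin-creatinine sulfate. Challenge is iv, 5 mg egg albumin with 2.5 mg Evan's Blue, given immediately after iv drug or 5 min after oral drug. Site scores are summed per group of 5 or 7 and expressed as % inhibition versus control. ED50 is taken from a by-eye dose-response curve, or from least-squares regression when n is larger.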
row,SMILES,ED50 [mg/kg]
1,CCOC(=O)c1nc(O)c2cc3cc(O)c(OC)cc3nc2n1,> 10
2,CCOC(=O)c1nc(O)c2cc3cc(OC)c(O)cc3nc2n1,> 3
3,O=C(O)c1nc(O)c2cc3cc(O)ccc3nc2n1,> 10
4,COc1cc2nc3nc(C(=O)O)nc(O)c3cc2cc1O,> 3

# Tested on: Cavia porcellus
# Test: Bronchoconstrictive effect of histamine aerosol in conscious guinea pigs at an iv dose of 30 mg/kg; Bronchoconstrictive effect is unaltered
# Type: functional, organism-based
# Set-up: dose 30 mg/kg
# Conditions: not given
row,SMILES,Activity
1,CCOC(=O)c1nc(=O)c2cc3cc(OC)c(OC)cc3nc2[nH]1 [PIROLATE],inactive

# Tested on: Rattus norvegicus
# Test: Antiallergic activity against reagin induced passive cutaneous anaphylaxis reaction in rats upon peroral administration.
# Type: functional
# Conditions: po
# Procedure, shortened: as §1
row,SMILES,ED50 [mg/kg]
1,CCOC(=O)c1nc(O)c2cc3c(Cl)cccc3nc2n1,30
2,CCOC(=O)c1nc(=O)c2cc3cc(OC)c(OC)cc3nc2[nH]1 [PIROLATE],1
3,CCOC(=O)c1nc(O)c2cc3ccc(OC)cc3nc2n1,10
4,CCOC(=O)c1nc(O)c2cc3cc(Sc4ccc(OC)cc4)ccc3nc2n1,30
5,CCOC(=O)c1nc(O)c2cc3cc(OC)ccc3nc2n1,20
6,CCOC(=O)c1nc(O)c2cc3cc(OCC)c(OC)cc3nc2n1,0.3
7,CCOC(=O)c1nc(O)c2cc3c(OC)ccc(OC)c3nc2n1,30
8,COc1cc2cc3c(O)nc(C(N)=O)nc3nc2cc1OC,30
9,CCOC(=O)c1nc(O)c2cc3cc(F)ccc3nc2n1,30
10,O=C(O)c1nc2nc3ccccc3cc2c(=O)[nH]1,25
11,COc1cc2cc3c(O)nc(C(=O)[O-])nc3nc2cc1OC.[Na+],10
12,NC(=O)c1nc(O)c2cc3ccccc3nc2n1,60
13,CCOC(=O)c1nc(O)c2c(-c3ccccc3)c3ccccc3nc2n1,10
14,CCCCOC(=O)c1nc(O)c2cc3ccccc3nc2n1,30
15,COc1cc2cc3c(O)nc(C)nc3nc2cc1OC,1
16,COc1cc2cc3c(O)nc(C(=O)OCCO)nc3nc2cc1OC,10
17,CCOC(=O)c1nc(O)c2cc3cc(OC)c(OCC)cc3nc2n1,2
18,CCOC(=O)c1nc(O)c2cc3cc(SC)ccc3nc2n1,8
19,CCOC(=O)c1nc(O)c2cc3cc(OC)c(OC)c(OC)c3nc2n1,10
20,CCOC(=O)c1nc(O)c2cc3cc([S+](C)[O-])ccc3nc2n1 (centres undefined),30
21,CCOC(=O)c1nc(O)c2cc3ccccc3nc2n1,3
22,CCOC(=O)c1nc(O)c2cc3cc(OCc4ccccc4)ccc3nc2n1,10
23,CCCCOc1cc2nc3nc(C(=O)OCC)nc(O)c3cc2cc1OCC,5
24,CCOC(=O)c1nc(O)c2cc3cc(OC)cc(OC)c3nc2n1,30
25,CCOC(=O)c1nc(O)c2cc3cc(OCC)c(OCC)cc3nc2n1,1
26,CCOC(=O)c1nc(O)c2cc3cc(Cl)ccc3nc2n1,30
27,CCOC(=O)c1nc(O)c2cc3cc4c(cc3nc2n1)OCO4,30
28,CCOC(=O)c1nc(O)c2cc3ccc(OC)c(OC)c3nc2n1,60
29,CCCCOC(=O)c1nc(O)c2cc3cc(OC)c(OC)cc3nc2n1,10
30,CCOC(=O)c1nc(O)c2cc3ccc(F)cc3nc2n1,30

# Tested on: Rattus norvegicus
# Test: The compound was evaluated for antiallergic activity against reagin induced passive cutaneous anaphylaxis reaction in rats upon peroral administration, the dose at which the compound was tested and found inactive
# Type: functional
# Conditions: po
# Procedure, shortened: as §1
row,SMILES,ED50 [mg/kg]
1,CCOC(=O)c1nc2nc3cc(OC)c(OC)cc3cc2c(=O)n1C,> 30
2,O=C([O-])c1cc(=O)c2c(OCC(O)COc3cccc4oc(C(=O)[O-])cc(=O)c34)cccc2o1.[Na+].[Na+] [CROMOLYN SODIUM],> 300
3,CCOC(=O)CCCn1c(C(=O)OCC)nc2nc3cc(OC)c(OC)cc3cc2c1=O,> 10

# Tested on: Rattus norvegicus
# Test: The compound was evaluated for antiallergic activity against reagin induced passive cutaneous anaphylaxis reaction in rats upon peroral administration. at this dose the compound tested was found inactive
# Type: functional
# Conditions: po
# Procedure, shortened: as §1
row,SMILES,ED50 [mg/kg]
1,CCOC(=O)c1nc(O)c2cc3cc(OC)c(OCc4ccccc4)cc3nc2n1,> 30

# Tested on: Rattus norvegicus
# Test: Inhibition of plasma histamine release induced by antigen challenge in rats assively sensitized with homologus antisera at an iv dose of 0.1 mg/kg
# Type: functional
# Conditions: not given
row,SMILES,inhibition in vivo at 0.1 mg/kg [%]
1,CCOC(=O)c1nc(=O)c2cc3cc(OC)c(OC)cc3nc2[nH]1 [PIROLATE],92

# Tested on: Rattus norvegicus
# Test: The compound was evaluated for antiallergic activity against reagin induced passive cutaneous anaphylaxis reaction in rats upon peroral administration; at this dose the compound tested was found inactive
# Type: functional
# Conditions: po
# Procedure, shortened: as §1
row,SMILES,ED50 [mg/kg]
1,CCOC(=O)c1nc(O)c2cc3cc(OCc4ccccc4)c(OC)cc3nc2n1,> 10
2,CCOC(=O)c1nc(O)c2cc3cc(OCC)c(OCc4ccccc4)cc3nc2n1,> 30

# Tested on: Rattus norvegicus
# Test: The compound was evaluated for antiallergic activity against reagin induced passive cutaneous anaphylaxis reaction in rats upon peroral administration, pH dependent, more active when administered in solution of pH>/=10
# Type: functional
# Conditions: po
# Procedure, shortened: as §1
row,SMILES,ED50 [mg/kg]
1,CCOC(=O)c1nc(O)c2cc3cc(OC(C)=O)c(OC)cc3nc2n1,10
2,CCOC(=O)c1nc(O)c2cc3cc(O)ccc3nc2n1,10
3,CCCCOC(=O)c1nc(O)c2cc3cc(O)c(OC)cc3nc2n1,10

# Tested on: Rattus norvegicus
# Test: The compound was evaluated for antiallergic activity against reagin induced passive cutaneous anaphylaxis reaction in rats upon peroral administration; highest dose at which the compound was tested and found inactive
# Type: functional
# Conditions: po
# Procedure, shortened: as §1
row,SMILES,ED50 [mg/kg]
1,CCc1nc(O)c2cc3cc(OC)c(OC)cc3nc2n1,> 60
2,COc1cc2cc3c(O)nc(C(=O)NO)nc3nc2cc1OC,> 60
3,COc1cc2cc3c(O)nc(C(C)=O)nc3nc2cc1OC,> 10

# Tested on: Rattus norvegicus
# Test: Antiallergic activity against reagin induced passive cutaneous anaphylaxis reaction in rats upon intravenous administration.
# Type: functional
# Conditions: not given
# Procedure, shortened: as §1
row,SMILES,ED50 [mg/kg]
1,CCOC(=O)c1nc2nc3cc(OC)c(OC)cc3cc2c(=O)n1C,0.8
2,CCOC(=O)c1nc(O)c2cc3c(Cl)cccc3nc2n1,0.2
3,O=C([O-])c1cc(=O)c2c(OCC(O)COc3cccc4oc(C(=O)[O-])cc(=O)c34)cccc2o1.[Na+].[Na+] [CROMOLYN SODIUM],0.8
4,CCOC(=O)c1nc(=O)c2cc3cc(OC)c(OC)cc3nc2[nH]1 [PIROLATE],0.007
5,CCOC(=O)c1nc(O)c2cc3ccc(OC)cc3nc2n1,0.8
6,CCNC(=O)c1nc(O)c2cc3ccccc3nc2n1,3
7,CCOC(=O)c1nc(O)c2cc3cc(Sc4ccc(OC)cc4)ccc3nc2n1,3
8,CCOC(=O)c1nc(O)c2cc3cc(OC)ccc3nc2n1,0.03
9,CCOC(=O)c1nc(O)c2cc3cc(OCC)c(OC)cc3nc2n1,0.002
10,CCOC(=O)c1nc(O)c2cc3c(OC)ccc(OC)c3nc2n1,0.6
11,CCOC(=O)c1nc(O)c2cc3cc(OC(C)=O)c(OC)cc3nc2n1,0.007
12,COc1cc2cc3c(O)nc(C(N)=O)nc3nc2cc1OC,3
13,CCOC(=O)c1nc(O)c2cc3cc(F)ccc3nc2n1,0.3
14,O=C(O)c1nc2nc3ccccc3cc2c(=O)[nH]1,0.2
15,CCOC(=O)Cn1c(C(=O)OCC)nc2nc3cc(OC)c(OC)cc3cc2c1=O,3
16,COc1cc2cc3c(O)nc(C(=O)[O-])nc3nc2cc1OC.[Na+],0.005
17,NC(=O)c1nc(O)c2cc3ccccc3nc2n1,1.3
18,CCc1nc(O)c2cc3cc(OC)c(OC)cc3nc2n1,3
19,CCOC(=O)c1nc(O)c2c(-c3ccccc3)c3ccccc3nc2n1,0.3

row,SMILES,ED50 [mg/kg]
1,CCOC(=O)c1nc(O)c2cc3cc(O)c(OC)cc3nc2n1,0.001
2,CCNC(=O)c1nc(O)c2cc3cc(OC)c(OC)cc3nc2n1,3
3,COc1cc2cc3c(=O)[nH]c(=O)[nH]c3nc2cc1OC,3
4,CCOC(=O)c1nc(O)c2cc3cc(O)ccc3nc2n1,0.7
5,COc1cc2cc3c(O)nc(C(=O)NO)nc3nc2cc1OC,< 3
6,CCCCOC(=O)c1nc(O)c2cc3ccccc3nc2n1,0.06
7,CCOC(=O)c1nc(O)c2cc3cc(OC)c(O)cc3nc2n1,1
8,COc1cc2cc3c(O)nc(C)nc3nc2cc1OC,0.4
9,COc1cc2cc3c(O)nc(C(=O)OCCO)nc3nc2cc1OC,< 0.03
10,CCOC(=O)c1nc(O)c2cc3cc(OCc4ccccc4)c(OC)cc3nc2n1,3
11,CCOC(=O)c1nc(O)c2cc3cc(OC)c(OCC)cc3nc2n1,0.007
12,CCOC(=O)c1nc(O)c2cc3cc(SC)ccc3nc2n1,0.1
13,CCOC(=O)CNC(=O)c1nc(O)c2cc3cc(OC)c(OC)cc3nc2n1,6
14,CCOC(=O)c1nc(O)c2cc3cc(OC)c(OC)c(OC)c3nc2n1,0.8
15,CCOC(=O)c1nc(O)c2cc3cc([S+](C)[O-])ccc3nc2n1 (centres undefined),0.2
16,CCOC(=O)c1nc(O)c2cc3ccccc3nc2n1,0.1
17,CNC(=O)c1nc(O)c2cc3cc(OC)c(OC)cc3nc2n1,3
18,CCOC(=O)c1nc(O)c2cc3cc(OCc4ccccc4)ccc3nc2n1,0.9
19,CCCCOc1cc2nc3nc(C(=O)OCC)nc(O)c3cc2cc1OCC,0.3

row,SMILES,ED50 [mg/kg]
1,O=C(O)c1nc(O)c2cc3cc(O)ccc3nc2n1,0.01
2,COc1cc2cc3c(O)nc(C(F)(F)F)nc3nc2cc1OC,> 10
3,CCOC(=O)c1nc(O)c2cc3cc(OC)cc(OC)c3nc2n1,0.5
4,CCOC(=O)c1nc(O)c2cc3cc4c(cc3nc2n1)OCCO4,1
5,CCOC(=O)c1nc(O)c2cc3cc(OCC)c(OCC)cc3nc2n1,0.01
6,CCOC(=O)c1nc(O)c2cc3cc(Cl)ccc3nc2n1,0.4
7,CCOC(=O)c1nc(O)c2cc3cc4c(cc3nc2n1)OCO4,0.5
8,COc1cc2cc3c(O)nc(-c4ccccc4)nc3nc2cc1OC,3
9,CCCCOC(=O)c1nc(O)c2cc3cc(O)c(OC)cc3nc2n1,0.008
10,COc1cc2cc3c(O)nc(C(C)=O)nc3nc2cc1OC,2
11,CCOC(=O)c1nc(O)c2cc3ccc(OC)c(OC)c3nc2n1,0.2
12,COc1cc2cc3c(O)ncnc3nc2cc1OC,3
13,COc1cc2nc3nc(C(=O)O)nc(O)c3cc2cc1O,< 0.01
14,CCOC(=O)c1nc(O)c2cc3cc(OCC)c(OCc4ccccc4)cc3nc2n1,0.9
15,CCOC(=O)CCCn1c(C(=O)OCC)nc2nc3cc(OC)c(OC)cc3cc2c1=O,0.1
16,CCCCOC(=O)c1nc(O)c2cc3cc(OC)c(OC)cc3nc2n1,0.003
17,CCOC(=O)c1nc(O)c2cc3cc(OC)c(OCc4ccccc4)cc3nc2n1,0.8
18,CCOC(=O)c1nc(O)c2cc3ccc(F)cc3nc2n1,0.3
